Source: ChEMBL document CHEMBL4261516, “Design, synthesis and pharmacological evaluation of new 2-oxo-quinoline derivatives containing α-aminophosphonates as potential antitumor agents” (Medchemcomm, 2017)
Activity calls are given as the source filed them. The calls are words filed in the database; no cut-off is given here.

How the values were obtained:
HepG2 [1] = test: Cell cycle arrest in human HepG2 cells assessed as accumulation at G1 phase at 8 uM after 48 hrs by propidium iodide staining-based flow cytometric method (reference value: 50.47%); assay type: functional
HepG2 [2] = test: Cell cycle arrest in human HepG2 cells assessed as accumulation at S phase at 10 uM after 48 hrs by propidium iodide staining-based flow cytometric method (reference value: 30.49%); assay type: functional
HepG2 [3] = test: Downregulation of CDC25C expression in human HepG2 cells after 48 hrs by Western blot method; assay type: functional, cell-based
HepG2 [4] = test: Upregulation of p53 expression in human HepG2 cells after 48 hrs by Western blot method; assay type: functional, cell-based
HepG2 [5] = test: Disruption of mitochondrial membrane potential in human HepG2 cells at 10 uM after 12 hrs by JC1 staining-based fluorescent microscopic method; assay type: functional, cell-based
HepG2 [6] = test: Induction of morphological changes in human HepG2 cells at 10 uM after 12 hrs by Hoechst 33258 staining-based fluorescent microscopic method; assay type: functional, cell-based
Procedure, shortened: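 Cells were treated on cover slips, fixed in 4% paraformaldehyde for 10 min and washed with PBS. They were stained with Hoechst 33258 for 5 min, washed again, and nuclei were examined by fluorescence microscopy (excitation 350 nm, emission 460 nm).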

HepG2 [7] = test: Induction of apoptosis in human HepG2 cells assessed as pycnosis at 10 uM after 24 hrs by acridine orange/ethidium bromide staining-based fluorescent microscopic method; assay type: functional, cell-based
Procedure, shortened: (§1)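 Cells were plated at 5×10^4 cells/mL on sterile cover slips. Medium was replaced with fresh medium containing 10% FBS plus compound. After treatment, cover slips were inverted onto slides with acridine orange/ethidium bromide stain and viewed by fluorescence microscopy.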

HepG2 [8] = test: Induction of apoptosis in human HepG2 cells assessed as membrane blebbing at 10 uM after 24 hrs by acridine orange/ethidium bromide staining-based fluorescent microscopic method; assay type: functional, cell-based; procedure, shortened: as §1
HepG2 [9] = test: Induction of apoptosis in human HepG2 cells assessed as viable cells at 8 uM after 24 hrs by annexin V/[…] staining-based fluorescent microscopic method (reference value: 91.31%); assay type: functional; settings: HepG2, 24 h, read-out: Activity
HepG2 [10] = test: Induction of apoptosis in human HepG2 cells assessed as upregulation of caspase-3 levels at 8 to 12 uM after 24 hrs by Western blot method; assay type: functional, cell-based
Procedure, shortened: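 Treated HepG2 cells were lysed on ice in 1% SDS/Tris-HCl pH 7.5 buffer with EDTA, NaCl, PMSF, leupeptin and trypsin inhibitor, then cleared at 12,000 × g for 5 min. Protein was quantified by BCA, and 40–50 µg was run on 12% SDS-PAGE and blotted to PVDF. Membranes were blocked with 5% milk, incubated with primary antibody overnight at 4 °C and HRP secondary for 1 h. Detection by chemiluminescence with densitometry.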

HepG2 [11] = test: Induction of apoptosis in human HepG2 cells assessed as upregulation of PARP levels at 8 to 12 uM after 24 hrs by Western blot method; assay type: functional, cell-based
HepG2 [12] = test: Induction of apoptosis in human HepG2 cells assessed as upregulation of reactive oxygen species generation at 10 uM by DCFH-DA/DAPI staining-based fluorescence microscopic method; assay type: functional, cell-based

## CCOP(=O)(Cc1ccc(/N=C/c2cc3cc(C)ccc3[nH]c2=O)cc1)OCC
HepG2 [1]
  Activity: 35.31%
HepG2 [2]
  Activity: 29.16%
HepG2 [3]
  Activity: Dose-dependent effect
HepG2 [4]
  Activity: Dose-dependent effect
HepG2 [5]
  Activity: Active
HepG2 [6]
  Activity: Active
HepG2 [7]
  Activity: Active
HepG2 [8]
  Activity: Active
HepG2 [9]
  viability at 8 µM: 62.5%
HepG2 [10]
  Activity: Active
HepG2 [11]
  Activity: Active
HepG2 [12]
  Activity: Active
